Test results taken from ChEMBL document CHEMBL3627648, “Synthesis and biochemical evaluation of benzoylbenzophenone thiosemicarbazone analogues as potent and selective inhibitors of cathepsin L” (Bioorg Med Chem, 2015).
Activity calls are given as the source filed them. No cut-off for these calls is given here.

What was measured:
Cathepsin B = Cathepsin B (Homo sapiens, UniProt P07858); test: Inhibition of human liver cathepsin B using Z-RR-AMC as substrate after 5 mins by fluorescence assay
In short: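 Human liver cathepsin B (1 nM) was pre-incubated 5 min at 37 °C with inhibitor (final 10 µM to 10 pM). Substrate was 60 µM Z-RR-AMC in 120 mM sodium potassium phosphate pH 6.0 with 1 mM EDTA, 3 mM DTT, 0.01% Brij 35 and 2% DMSO. AMC fluorescence (ex 355/em 460 nm) was read for 5 min at 37 °C.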

Procathepsin L [1] = target: T1, Procathepsin L (Homo sapiens, UniProt P07711); test: Inhibition of human liver cathepsin L using Z-FR-AMC as substrate measured every 15 sec for 5 mins by fluorescence assay
Target sequence in this assay (P07711 whole entry): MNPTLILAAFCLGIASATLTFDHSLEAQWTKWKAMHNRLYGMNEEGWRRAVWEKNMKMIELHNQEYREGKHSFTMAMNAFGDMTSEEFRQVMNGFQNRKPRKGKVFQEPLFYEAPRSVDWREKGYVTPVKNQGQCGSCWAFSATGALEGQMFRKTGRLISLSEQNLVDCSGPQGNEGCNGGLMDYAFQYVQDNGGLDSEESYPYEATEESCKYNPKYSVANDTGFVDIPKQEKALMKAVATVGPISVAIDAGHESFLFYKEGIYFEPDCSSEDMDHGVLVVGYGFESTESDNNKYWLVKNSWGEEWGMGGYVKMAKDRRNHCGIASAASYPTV

MDA-MB-231 [2] = test: Antiinvasive activity in human MDA-MB-231 cells at 10 uM after 24 hrs by inverted microscopic analysis; format: functional; settings: MDA-MB-231, 24 h
In short: (§1)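 MDA-MB-231 cells at 80% confluence, 50,000 per Matrigel-coated insert (8 µm PET membrane) in DMEM with 10 or 25 µM compound and 2% DMSO. The lower chamber held DMEM with 10% FBS as chemoattractant. After 24 h at 37 °C in 5% CO2, invaded cells were methanol-fixed, Diff-stained and counted by hand in ten fields at 40x. Values were normalised to the 2% DMSO vehicle; triplicate.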

[3] = Antiinvasive activity in human PC3-ML cells at 5 uM after 24 hrs by microscopic analysis; format: functional
In short: (§2)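 PC-3ML cells, a metastatic PC-3 subline, were seeded in serum-free medium into Matrigel-coated invasion inserts, with 10% FBS medium in the bottom chamber. At 24 h, cells that reached the membrane underside were stained and counted by microscope. Mean and standard error come from 3-5 independent experiments.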

MDA-MB-231 [4] = test: Antiinvasive activity in human MDA-MB-231 cells at 25 uM after 24 hrs by inverted microscopic analysis; format: functional; settings: for inhibition at 25 µM: MDA-MB-231, 24 h; in short: as §1
MDA-MB-231 [5] = test: Antimigrative activity in human MDA-MB-231 cells at 25 uM after 24 hrs by inverted microscopic analysis; format: functional; settings: MDA-MB-231, 24 h
In short: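 Transwell migration of MDA-MB-231 cells, run as for invasion but on 8 µm pore inserts without Matrigel. Each insert held 50,000 cells in DMEM with 25 µM compound and 2% DMSO, with 10% FBS DMEM below. After 24 h at 37 °C, cells were fixed, stained and counted by microscope. Values were normalised to the DMSO vehicle; triplicate.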

HUVEC = test: Cytotoxicity against HUVEC cells after 48 hrs by SRB assay; format: cell-based; settings: human
In short: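 SRB growth assay: HUVECs (pooled donors, passage ≤5) plated at 9,000 cells/well for 24 h, then exposed to ten-fold serial dilutions for 48 h. Cells were TCA-fixed and stained with 0.4% SRB, and absorbance read at 540 nm normalised to 630 nm.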

[6] = Antiinvasive activity in human PC3-ML cells at 1 uM after 24 hrs by microscopic analysis; format: functional; in short: as §2
[7] = Antiinvasive activity in human PC3-ML cells at 10 uM after 24 hrs by microscopic analysis; format: functional; in short: as §2
Mus musculus = test: Toxicity in C3H mouse derived mammary cancer cells implanted CDF1 mouse assessed as drug tolerability at 20 mg/kg, ip administered 5 consecutive days starting either on day of tumor implantation or when tumors reached 200 mm'3; format: organism-based, Cancer cell lines; settings: in vivo
[8] = Antitumor activity against C3H mouse derived mammary cancer cells implanted in CDF1 mouse assessed as time taken for tumors to reach 500 mm'3 at 20 mg/kg, ip administered 5 consecutive days starting either on day of tumor implantation or when tumors reached 200 mm'3 (reference value: 20.1 +/- 0.6 days); format: functional, Cancer cell lines
In short: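 Female CDF1 mice, 10-14 weeks old, had minced C3H mammary carcinoma tissue (5-10 µl) implanted in the right rear foot. Dosing was 20 mg/kg i.p. at 0.02 ml/g, dissolved in Tween80 and diluted to 10% with saline, given daily for 5 days. Tumour volume was followed daily to find days to reach 500 mm3. Groups had 5-8 mice; mean ±1 S.E.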

[9] = Antiinvasive activity in human PC3-ML cells at 25 uM after 24 hrs by microscopic analysis; format: functional; in short: as §2
Procathepsin L [10] = target: T1, Procathepsin L; test: Inhibition of human liver cathepsin L using Z-FR-AMC as substrate at 10000 nM measured every 15 sec for 5 mins by fluorescence assay
In short: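 Human liver cathepsin L (1 nM) was pre-incubated 5 min at 25 °C with 10 µM inhibitor or vehicle. Substrate was 50 µM Z-FR-AMC in 100 mM NaOAc pH 5.5 with 1 mM EDTA, 3 mM DTT, 0.01% Brij 35 and 2% DMSO.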
Target sequence in this assay (P07711 114-333 limits assumed): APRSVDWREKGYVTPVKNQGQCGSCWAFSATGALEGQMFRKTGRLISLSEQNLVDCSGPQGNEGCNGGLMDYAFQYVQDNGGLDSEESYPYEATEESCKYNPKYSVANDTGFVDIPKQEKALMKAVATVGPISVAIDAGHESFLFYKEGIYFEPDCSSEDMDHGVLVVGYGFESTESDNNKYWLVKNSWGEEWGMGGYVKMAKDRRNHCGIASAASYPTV

Row | IC50 (Cathepsin B) | IC50 (Procathepsin L [1]) | SMILES | GI50 (HUVEC) | further results
1 | > 10 µM | 5.12 µM | COc1ccc(C(=O)c2cccc(/C(=N/NC(N)=S)c3ccc(OC)cc3)c2)cc1 | – | –
2 | > 10 µM | 0.0144 µM | NC(=S)N/N=C(\c1ccc(F)cc1)c1cccc(C(=O)c2ccc(F)cc2)c1 | > 126 µM | inhibition at 10 µM (MDA-MB-231 [2]): 15%; inhibition at 5 µM [3]: 92%; inhibition at 25 µM (MDA-MB-231 [4]): 60%; inhibition at 25 µM (MDA-MB-231 [5]): > 50%; inhibition at 1 µM [6]: 59%
3 | > 10 µM | 0.34 µM | NC(=S)N/N=C(\c1ccc(O)cc1)c1cccc(C(=O)c2ccc(O)cc2)c1 | – | –
4 | > 10 µM | 0.056 µM | NC(=S)N/N=C(\c1ccccc1)c1cc(C(=O)c2ccccc2)cc(C(=O)c2ccccc2)c1 | – | –
5 | > 10 µM | > 10 µM | CC(C)Oc1ccc(C(=O)c2cccc(/C(=N/NC(N)=S)c3ccc(OC(C)C)cc3)c2)cc1 | – | –
6 | > 10 µM | 0.654 µM | Cc1cccc(C(=O)c2cccc(/C(=N/NC(N)=S)c3cccc(C)c3)c2)c1 | – | –
7 | > 10 µM | 0.0716 µM | NC(=S)N/N=C(\c1cccc(O)c1)c1cc(Br)cc(C(=O)c2cccc(O)c2)c1 | 13.3 µM | –
8 | > 10 µM | 0.00985 µM | NC(=S)N/N=C(\c1ccccc1)c1cccc(C(=O)c2ccccc2)c1 | 53.3 µM | inhibition at 10 µM [7]: 37%; Activity (Mus musculus): Non-toxic; Time [8]: 22.1 days; inhibition at 25 µM [9]: 53%; inhibition at 25 µM (MDA-MB-231 [4]): 30%; inhibition at 25 µM (MDA-MB-231 [5]): 80%
9 | > 10 µM | 1.52 µM | NC(=S)N/N=C(\c1ccc(Br)cc1)c1cccc(C(=O)c2ccc(Br)cc2)c1 | – | –
10 | > 10 µM | 0.00812 µM | NC(=S)N/N=C(\c1cc(Br)cc(C(=O)c2ccccc2F)c1)c1ccccc1F | > 85.9 µM | inhibition at 10 µM (MDA-MB-231 [2]): 70%; inhibition (MDA-MB-231 [4]): Active; inhibition at 25 µM (MDA-MB-231 [5]): > 50%
11 | > 10 µM | 10 µM | NC(=S)N/N=C(\c1cccc(Br)c1)c1cc(O)cc(C(=O)c2cccc(Br)c2)c1 | – | inhibition (Procathepsin L [10]): 56.9%
12 | > 10 µM | 0.0238 µM | NC(=S)N/N=C(\c1ccccc1)c1cccc(C(O)c2ccccc2)c1 (stereo not given) | – | –
13 | – | – | COc1cccc2c1C(=O)c1c(O)c3c(c(O)c1C2=O)C[C@@](O)(C(=O)CO)C[C@@H]3O[C@H]1C[C@H](N)[C@H](O)[C@H](C)O1 [DOXORUBICIN] | 0.0268 µM | –
14 | – | – | CC(C)C[C@H](NC(=O)[C@@H]1O[C@H]1C(=O)O)C(=O)NCCCCN=C(N)N | – | inhibition at 10 µM (MDA-MB-231 [2]): 60%
15 | > 10 µM | 10.3 µM | NC(=S)N/N=C(\c1cccc(Br)c1)c1cc(Br)cc(C(=O)c2cccc(Br)c2)c1 | – | –
16 | > 10 µM | > 10 µM | NC(=S)N/N=C(\c1ccc(Br)cc1)c1cccc(/C(=N/NC(N)=S)c2ccc(Br)cc2)c1 | – | –
17 | – | – | CC(=O)O[C@H]1C(=O)[C@@]2(C)[C@H]([C@H](OC(=O)c3ccccc3)[C@]3(O)C[C@H](OC(=O)[C@H](O)[C@@H](NC(=O)c4ccccc4)c4ccccc4)C(C)=C1C3(C)C)[C@]1(OC(C)=O)CO[C@@H]1C[C@@H]2O [PACLITAXEL] | 0.00148 µM | –
